Source: PubChem BioAssay
FN deposition inh: fibronectin deposition inhibition; AH1F fibroblasts, Alexa488-fibronectin deposition fluorescence, overnight; inhibition, % at 12.6 µM; 350,000 compounds, 0.086% hits; AID 743247;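 active means mean inhibition across replicates of 30% or more, regardless of how many single replicates reach that level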
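test system = AH1F fibroblasts assembling fluorescent fibronectin matrix | quantity = 10000 AH1F cells per well | buffer or medium = DMEM plus 2% serum, read in PBS | doses = single dose, pinned | incubation = 1 h cell attachment, overnight exposure to compound and label | detection = fluorescence at 485 nm excitation, 525 nm emission | read-out basis = inhibition from reduced deposited-fibronectin fluorescence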
Env fusion inh: blocks HIV Env-driven cell-cell fusion. HeLa-JRFL Env/CEM21 cell fusion, luciferase. 360,000 compounds, 1.1% hits. inhibition, % at 12.3 µM. AID 651610;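 active means mean replicate inhibition score of at least 50 and every replicate individually at or above 50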
Glyco luc inh: N-linked glycosylation inhibition; D54 ERlucT glycosylation luciferase reporter, 24 h; percent of 100 nM tunicamycin response; 360,000 compounds, 0.23% hits; reporter increase, % at 12.5 µM; AID 588692;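 active means mean luciferase reporter signal, scaled so untreated is 0 and the glycosylation-blocking control 100, at or above a set limit in every replicate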;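 further: luciferase carries N-glycosylation sites so blocking glycosylation raises the light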
PAX8 reporter: lowers PAX8-driven luciferase in RMG-I cells | RMG-I TPO-luciferase reporter, SteadyGlo, 24 h | inhibition, % at 12.6 µM | 360,000 compounds, 1.2% hits;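 active means mean replicate inhibition at least 60% with every replicate also reaching 60%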;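 further: luciferase light reporting Pax8 driven TPO promoter activity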
MLL AF4-AF9 inh: inhibitors of human MLL-AF4/AF9 interaction; inhibition, % at 10 µM; AID 651704; 350,000 compounds, 0.47% hits; AlphaScreen, biotin-AF4 peptide binding to FLAG-AF9; P42568;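 active means every replicate reaching a set inhibition limit, whatever the replicate mean, cut at about 25% in these data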
Target sequence (P42568 whole entry, looked up): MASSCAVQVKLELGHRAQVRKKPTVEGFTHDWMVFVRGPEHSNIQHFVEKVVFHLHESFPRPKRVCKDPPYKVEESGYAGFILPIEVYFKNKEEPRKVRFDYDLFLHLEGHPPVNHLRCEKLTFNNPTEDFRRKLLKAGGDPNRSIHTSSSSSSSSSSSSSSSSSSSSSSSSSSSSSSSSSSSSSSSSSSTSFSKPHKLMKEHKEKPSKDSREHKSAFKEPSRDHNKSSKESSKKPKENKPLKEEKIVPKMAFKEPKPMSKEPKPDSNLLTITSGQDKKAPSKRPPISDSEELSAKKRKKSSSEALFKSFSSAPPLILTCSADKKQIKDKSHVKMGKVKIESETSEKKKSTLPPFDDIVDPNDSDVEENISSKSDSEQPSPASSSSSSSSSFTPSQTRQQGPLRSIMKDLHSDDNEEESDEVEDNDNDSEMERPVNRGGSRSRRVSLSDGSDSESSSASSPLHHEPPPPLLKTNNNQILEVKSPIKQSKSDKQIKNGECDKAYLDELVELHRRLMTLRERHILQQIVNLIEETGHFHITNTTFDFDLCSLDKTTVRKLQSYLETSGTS
EWS-Fli inh: blocks EWS/Fli oncoprotein-driven transcription. A673 NR0B1-luciferase reporter, viability-normalised. inhibition, % at 12.6 µM. 350,000 compounds, 0.67% hits;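 active means mean inhibition of at least 50% after viability correction, with every replicate also passing that limit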;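 further: firefly luciferase signal divided by Alamar Blue viability fluorescence both relative to DMSO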
Each line names hits and unclear results; the compound was inactive in the other large screens; [ ] = remark or other dose. A selection: hits, their analogues and other compounds. The true share with any hit is near 2.5%.

CN(C)CCc1cc2c(c3c1ccc1ccccc13)OCO2	Glyco luc inh 78
CCCNC(=O)N1C[C@H]2[C@@H](c3ccccc31)[C@@H](CO)N2Cc1ccc(OC)cc1	none (no result: FN deposition inh, Env fusion inh, Glyco luc inh)
CCC(=O)N1[C@@H](CO)[C@@H]2c3ccccc3N(C(=O)Nc3cccc(Cl)c3)C[C@@H]21	none (no result: FN deposition inh, Env fusion inh, Glyco luc inh)
C=CCn1c(SCC(=O)Nc2ccccc2C)nc2sc(C)c(C)c2c1=O	none (no result: FN deposition inh, Env fusion inh, PAX8 reporter, MLL AF4-AF9 inh, EWS-Fli inh)
O=C(N[C@H]1CC[C@@H](CCNS(=O)(=O)c2ccc(F)cc2)O[C@H]1CO)C1CCCC1	none (no result: FN deposition inh, Glyco luc inh)
Cc1ccc(/C=N/NC(=O)c2c(-c3ccccc3)noc2C)o1	none
CS(=O)(=O)Nc1ccc2c(c1)[C@@H]1C[C@@H](CC(=O)O)O[C@@H](CO)[C@@H]1O2	none (no result: Env fusion inh, Glyco luc inh, EWS-Fli inh)
CC1C(=O)N(Cc2cn(CCC3OCCCO3)nn2)CCS(=O)(=O)N1Cc1ccc(-c2ccc(F)cc2)cc1 (stereo not given)	none (no result: Env fusion inh)
C#C[C@]1(O)CC[C@H]2[C@@H]3CCc4cc(O)ccc4[C@H]3CC[C@@]21C	none
CC(C)c1ccc(OCCCN2CCC(C(O)(c3ccccc3)c3ccccc3)CC2)cc1	Env fusion inh 79 (no result: Glyco luc inh)
CCCC(=O)NC(c1ccc2c(c1)OCO2)c1cc(Cl)c2cccnc2c1O (stereo not given)	none (no result: FN deposition inh, Env fusion inh, PAX8 reporter, MLL AF4-AF9 inh, EWS-Fli inh)
C[C@H]1CN([C@@H](C)CO)C(=O)c2cccc(NS(C)(=O)=O)c2O[C@@H]1CN(C)C(=O)Nc1ccccc1	none (no result: Env fusion inh, Glyco luc inh)
C[C@@H]1CCCCO[C@@H](CN(C)C(=O)C2CCCCC2)[C@H](C)CN([C@@H](C)CO)C(=O)c2cc(NC(=O)Nc3ccc(F)cc3)ccc2O1	none (no result: FN deposition inh, Glyco luc inh)
Cc1ccc(OCC(=O)c2cc(C)n(Cc3cccs3)c2C)c([N+](=O)[O-])n1	EWS-Fli inh 53
CCCC#Cc1ccc2c(c1)O[C@H](CN(C)C(=O)c1ccccn1)[C@H](C)CN([C@@H](C)CO)S2(=O)=O	none (no result: Glyco luc inh, PAX8 reporter)
O=C(CN1CCN(c2ccccn2)CC1)Nc1ccc([N+](=O)[O-])cc1C(=O)Nc1ccccc1F	Env fusion inh 60
CC(C)(COC(=O)C(c1ccccc1)c1ccccc1)CN1CCOCC1	Env fusion inh 80
C[C@H]1CN([C@@H](C)CO)S(=O)(=O)c2ccc(-c3ccc(F)cc3)cc2O[C@H]1CN(C)CC1CC1	none (no result: FN deposition inh, Glyco luc inh)
Cc1ccc(O)c(C(=O)C=Cc2ccccc2)c1	Glyco luc inh 30 (no result: PAX8 reporter)
C/C=C/c1ccc2c(c1)O[C@@H](CN(C)C(=O)Nc1cccc(F)c1)[C@H](C)CN([C@@H](C)CO)S2(=O)=O	none (no result: FN deposition inh, Env fusion inh, Glyco luc inh)
COc1ccccc1N=CC1=C(O)CC(c2ccccc2)CC1=O (stereo not given)	Glyco luc inh 28
COc1ccc(NC(=O)N2CC(=O)N3[C@H](C2)[C@H](c2ccc(/C=C/c4ccccc4)cc2)[C@@H]3CO)cc1	PAX8 reporter 105 (no result: Env fusion inh, Glyco luc inh)
CN1CCN(C(=S)Nc2ccc(Cl)c(Cl)c2)CC1	PAX8 reporter 126 (no result: Env fusion inh)
COc1ccc(S(=O)(=O)N(C)C[C@@H]2Oc3c(NC(=O)c4cc(C)nn4C)cccc3C(=O)N([C@@H](C)CO)C[C@@H]2C)cc1	none (no result: Env fusion inh, Glyco luc inh, PAX8 reporter)
CC[C@H](C)[C@@H](CN[C@H](C)CNC)NCCC(c1ccccc1)c1ccccc1	PAX8 reporter 74.6
COc1cc(-c2noc(C)c2C#Cc2ccccn2)cc(OC)c1OC	EWS-Fli inh 54
O=S(=O)(Nc1cccc(-c2cn3cccnc3n2)c1)c1ccc(Cl)cc1	PAX8 reporter 132 (no result: Env fusion inh)
CCN1CCN(c2cc(C)c3cc(NC(=S)NCc4cccs4)ccc3n2)CC1	MLL AF4-AF9 inh 30
Cc1cc(C(=O)Nc2cccc3c2O[C@H](CN(C)C(=O)Nc2ccc(C(F)(F)F)cc2)[C@@H](C)CN([C@@H](C)CO)C3=O)n(C)n1	none (no result: FN deposition inh, Glyco luc inh)
COc1ccc(/C=C2/CCC(CN3CCOCC3)C2=O)cc1 (stereo not given)	EWS-Fli inh 56.7
Cc1cc(C)n(-c2nc3ccccc3nc2N2CCN(S(=O)(=O)c3ccc4ccccc4c3)CC2)n1	Env fusion inh 56 (no result: PAX8 reporter, MLL AF4-AF9 inh, EWS-Fli inh)
Cc1cc(NS(=O)(=O)c2ccc(NC(=O)c3oc4ccccc4c3C)cc2)no1	Env fusion inh 57 (no result: PAX8 reporter, MLL AF4-AF9 inh, EWS-Fli inh)
O=S(=O)(c1cccc(Br)c1)N1CCN(c2ncnc3scc(-c4ccccc4)c23)CC1	none
CC(NC(=O)CN(C)CC(=O)Nc1ccc(Cl)c(C(F)(F)F)c1)c1ccccc1 (stereo not given)	Env fusion inh 103 (no result: FN deposition inh)
O=C1CN(S(=O)(=O)Cc2ccccc2)C[C@H]2[C@H](c3ccc(C#Cc4ccc(F)cc4)cc3)[C@H](CO)N12	PAX8 reporter 98.6 (no result: FN deposition inh, Env fusion inh, Glyco luc inh)
COc1cc(C2c3cc4c(cc3OC(NCCc3ccccc3)C2C)OCO4)cc(OC)c1OC (stereo not given)	EWS-Fli inh 54.2
COc1cc(C2c3cc4c(cc3OC(Nc3ccc(C(=O)O)cc3)C2C)OCO4)cc(OC)c1OC (stereo not given)	Glyco luc inh inconclusive, EWS-Fli inh 52.2
O=C(CN1C(=O)NC2NC(=O)NC21)NN=C1CCCC1 (stereo not given)	PAX8 reporter 83 (no result: Env fusion inh)
CN1[C@@H]2Cn3c(ccc(-c4ccc(F)cc4)c3=O)[C@H]1[C@@H](C(=O)NC1CCC1)[C@@H]2CO	none (no result: FN deposition inh, Glyco luc inh, PAX8 reporter, MLL AF4-AF9 inh)
C[C@H](CO)N1C[C@H](C)[C@H](CN(C)S(=O)(=O)c2ccc(F)cc2)Oc2ccc(NC(=O)Cc3cn(C)c4ccccc34)cc2CC1=O	Env fusion inh 56[16.7 µM] (no result: FN deposition inh, Glyco luc inh)
CO[C@@H]1CN(C)C(=O)c2ccc(NS(=O)(=O)c3ccccc3C)cc2OC[C@H](C)N(S(C)(=O)=O)C[C@H]1C	none (no result: Env fusion inh, Glyco luc inh, PAX8 reporter)
CCOc1ccc(OCC(=O)N(CCC2=CCCCC2)c2c(N)n(Cc3ccccc3)c(=O)[nH]c2=O)cc1	Glyco luc inh 80
O=C1CN(S(=O)(=O)Cc2ccccc2)C[C@@H]2[C@@H](c3ccc(C#CC4CC4)cc3)[C@@H](CO)N12	PAX8 reporter 79.2 (no result: Env fusion inh, Glyco luc inh)
Cc1ccc(S(=O)(=O)Nc2ccc3c(c2)CC(=O)N([C@@H](C)CO)C[C@@H](C)[C@H](CN(C)Cc2ccc(Oc4ccccc4)cc2)O3)cc1	Env fusion inh 73[16.7 µM] (no result: FN deposition inh, Glyco luc inh)
CC=Cc1ccc2n(c1=O)C[C@@H]1[C@@H](CO)[C@H](C(=O)NCC)N(CCC(F)(F)F)[C@H]21 (mixture of isomers)	none (no result: FN deposition inh, Env fusion inh, Glyco luc inh)
C=CCOC(=O)C1=C(C)NC(SCC(=O)Nc2nccs2)=C(C#N)C1c1ccc(Cl)cc1 (stereo not given)	Env fusion inh 103 (no result: MLL AF4-AF9 inh, EWS-Fli inh)
COCC(=O)Nc1ccc2c(c1)C(=O)N(C)C[C@H](OC)[C@@H](C)CN(C(=O)c1ccccc1F)[C@H](C)CO2	none (no result: Glyco luc inh)
C=CCOC(=O)C1=C(C)NC(SCC(=O)Nc2nccs2)=C(C#N)C1c1cccs1 (stereo not given)	none (no result: FN deposition inh, Env fusion inh, PAX8 reporter, MLL AF4-AF9 inh, EWS-Fli inh)
Cc1ccc2c(c1)CCCN2C(=O)CCc1nc2ccccc2c(=O)[nH]1	EWS-Fli inh 65 (no result: Env fusion inh)
